Reference: ChEMBL document CHEMBL1156853, “Structure-function relationships and crystal structures of the vitamin D receptor bound 2 alpha-methyl-(20S,23S)- and 2 alpha-methyl-(20S,23R)-epoxymethano-1 alpha,25-dihydroxyvitamin D3” (J Med Chem, 2010)
Calls of active or inactive are those of the source. No cut-off for these calls is given here.

Assays:
[1] = biological target: T1, Vitamin D3 receptor (Homo sapiens) (UniProt P11473); assay: Agonist activity at GAL4 tagged human VDR ligand binding domain expressed in MCF7 cells assessed as receptor transactivation at 1 nM by luciferase reporter gene assay relative to 2alpha-methyl-(20S,23S)-epoxymethano-1 alpha,25-dihydroxyvitamin D(3); format: cell-based
T1 sequence (whole entry): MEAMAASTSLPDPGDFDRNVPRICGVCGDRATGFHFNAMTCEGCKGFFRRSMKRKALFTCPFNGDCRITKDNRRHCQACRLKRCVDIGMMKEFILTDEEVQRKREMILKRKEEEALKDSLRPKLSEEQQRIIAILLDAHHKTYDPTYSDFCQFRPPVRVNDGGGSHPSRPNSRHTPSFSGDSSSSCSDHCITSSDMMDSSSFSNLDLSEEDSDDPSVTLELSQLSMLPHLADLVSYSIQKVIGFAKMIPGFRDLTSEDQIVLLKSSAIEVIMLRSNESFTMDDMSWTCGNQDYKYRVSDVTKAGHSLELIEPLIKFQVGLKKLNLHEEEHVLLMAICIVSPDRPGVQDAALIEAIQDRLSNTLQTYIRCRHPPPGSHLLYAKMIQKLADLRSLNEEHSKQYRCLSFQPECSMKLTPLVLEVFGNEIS
How it was run: (§1)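 Gal4 DBD fused to human VDR LBD (90-427). MCF-7 cells seeded at 10^5 per well and grown overnight in phenol red-free DMEM with 10% charcoal-treated FCS and insulin. Transfected (jetPEI) with Gal4-VDR, ptk-LUC reporter and β-galactosidase plasmid. Ligand or solvent added 10 h later in phenol red-free DMEM/10% FCS. Luciferase read 24 h after stimulation and normalized to β-galactosidase. Triplicates, at least three experiments.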

[2] = biological target: T1, Vitamin D3 receptor (Homo sapiens); assay: Agonist activity at GAL4 tagged human VDR ligand binding domain expressed in MCF7 cells assessed as receptor transactivation at 5 nM by luciferase reporter gene assay relative to 2alpha-methyl-(20S,23S)-epoxymethano-1 alpha,25-dihydroxyvitamin D(3); format: cell-based; how it was run: as §1
[3] = biological target: T1, Vitamin D3 receptor (Homo sapiens); assay: Binding affinity to human VDR ligand binding domain assessed as SRC1 peptide binding dissociation constant by fluorescence anisotrophy relative to 1-alpha,25(OH)(2)D(3)
How it was run: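 Steady-state fluorescence anisotropy at 20 °C. Kd obtained from anisotropy values of free peptide, peptide at each protein concentration and plateau. Representative of three experiments.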

[4] = biological target: T1, Vitamin D3 receptor (Homo sapiens); assay: Agonist activity at GAL4 tagged human VDR ligand binding domain expressed in MCF7 cells assessed as receptor transactivation at 0.1 nM by luciferase reporter gene assay relative to 2alpha-methyl-(20S,23S)-epoxymethano-1 alpha,25-dihydroxyvitamin D(3); format: cell-based; how it was run: as §1
[5] = test system: Mus musculus; assay: Toxicity in C57BL/6J mouse assessed as increase in serum calcium level at 0.1 ug/kg, ip administered every 2 days for 3 weeks; format: organism-based; details: in vivo, 0.0001 mg/kg
How it was run: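 Male C57BL/6J mice, 6-7 weeks old, 6-7 per group. Ligand in sesame oil given ip at 0.1 μg/kg every second day for 3 weeks; vehicle controls received sesame oil. Serum calcium measured weekly after a 3 h fast, by clinical analyzer kit. Mean ± SEM.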

[6] = test system: HL-60; assay: Antiproliferative activity against human HL60 cells at 0.1 nM after 96 hrs; format: functional, cell-based
How it was run: (§2)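 HL60 cells grown in RPMI with 10% fetal calf serum at 37 °C without CO2. Plated at 4 × 10^5 cells/mL and exposed 96 h to various ligand concentrations, with 0.7% ethanol as control. Cells then counted; mean ± SEM.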

[7] = test system: HL-60; assay: Induction of cell differentiation in human HL60 cells assessed as CD11c and CD14 expression at 0.1 nM after 96 hrs relative to untreated control; format: functional
How it was run: (§3)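 HL60 cells plated at 4 × 10^5 cells/mL in RPMI/10% FCS at 37 °C and treated 96 h, with 0.7% ethanol control. Stained with PE-anti-CD11c and FITC-anti-CD14, and Topro-3 added to exclude dead cells. Flow cytometry counted the CD11c/CD14 double-positive subpopulation. Representative of three experiments.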

[8] = test system: HL-60; assay: Antiproliferative activity against human HL60 cells after 96 hrs; format: functional, cell-based; how it was run: as §2
[9] = test system: HL-60; assay: Induction of cell differentiation in human HL60 cells assessed as CD11c and CD14 expression after 96 hrs; format: functional, cell-based; how it was run: as §3
[10] = biological target: T1, Vitamin D3 receptor (Homo sapiens); assay: Agonist activity at GAL4 tagged human VDR ligand binding domain expressed in MCF7 cells assessed as receptor transactivation at 0.1 nM by luciferase reporter gene assay relative to (20S,23S)-epoxymethano-1 alpha,25-dihydroxyvitamin D(3); format: cell-based; how it was run: as §1
[11] = biological target: T1, Vitamin D3 receptor (Homo sapiens); assay: Agonist activity at GAL4 tagged human VDR ligand binding domain expressed in MCF7 cells assessed as receptor transactivation at 5 nM by luciferase reporter gene assay relative to 1-alpha,25(OH)(2)D(3); format: cell-based; how it was run: as §1
[12] = biological target: T1, Vitamin D3 receptor (Homo sapiens); assay: Agonist activity at GAL4 tagged human VDR ligand binding domain expressed in MCF7 cells assessed as receptor transactivation at 0.1 nM by luciferase reporter gene assay relative to 1-alpha,25(OH)(2)D(3); format: cell-based; how it was run: as §1

| Compound | Activity [1] [%] | Activity [2] [%] | fold change (FC) [3] | Activity [4] [%] | fold change (FC) [10] | Activity [11] | fold change (FC) [12] | Activity [5] | Activity [6] | Activity [7] | Activity [8] | Activity [9] | fold change (FC) [7] |
| --- | --- | --- | --- | --- | --- | --- | --- | --- | --- | --- | --- | --- | --- |
| C=C1/C(=C\C=C2/CCC[C@]3(C)[C@@H]([C@@H]4C[C@@H](CC(C)(C)O)CO4)CC[C@@H]23)C[C@@H](O)C[C@@H]1O | 42 | 73 | 0.9 | 26 |  |  |  | Toxic | inactive | inactive |  |  |  |
| C=C1/C(=C\C=C2/CCC[C@]3(C)[C@@H]([C@H](C)CCCC(C)(C)O)CC[C@@H]23)C[C@@H](O)C[C@@H]1O |  |  |  |  |  |  |  |  | inactive | inactive |  |  |  |

Second part, led by results:

| Activity [1] [%] | Activity [2] [%] | fold change (FC) [3] | Activity [4] [%] | fold change (FC) [10] | Activity [11] | fold change (FC) [12] | Compound | Activity [5] | Activity [6] | Activity [7] | Activity [8] | Activity [9] | fold change (FC) [7] |
| --- | --- | --- | --- | --- | --- | --- | --- | --- | --- | --- | --- | --- | --- |
|  |  | 1.7 |  |  |  |  | C=C1/C(=C\C=C2/CCC[C@]3(C)[C@@H]([C@@H]4C[C@H](CC(C)(C)O)CO4)CC[C@@H]23)C[C@@H](O)C[C@@H]1O |  | inactive | inactive | Dose-dependent effect | Dose-dependent effect |  |
|  |  | 1.3 |  | 3.8 | Active | 13 | C=C1/C(=C\C=C2/CCC[C@]3(C)[C@@H]([C@@H]4C[C@@H](CC(C)(C)O)CO4)CC[C@@H]23)C[C@@H](O)[C@H](C)[C@@H]1O | Toxic | Active | Active |  |  | 10 |
|  |  | 3.2 |  |  |  |  | C=C1/C(=C\C=C2/CCC[C@]3(C)[C@@H]([C@@H]4C[C@H](CC(C)(C)O)CO4)CC[C@@H]23)C[C@@H](O)[C@H](C)[C@@H]1O | Non-toxic | inactive | inactive | Dose-dependent effect | Dose-dependent effect |  |
